The results in this text go back to ChEMBL document CHEMBL4725414, “Identification, Structure-Activity Relationship, and Biological Characterization of 2,3,4,5-Tetrahydro-1H-pyrido[4,3-b]indoles as a Novel Class of CFTR Potentiators” (J Med Chem, 2020).

The subject of test [1] is Cystic fibrosis transmembrane conductance regulator (Homo sapiens), P13569 [G551D]. Put plainly: Potentiation of human CFTR G551D mutant expressed in rat FRT cells coexpressing HS-YFP assessed as increase in iodide influx at 1.56 to 50 uM pre-incubated for 15 to 30 mins in presence of forskolin by fluorescent method relative to forskolin alone. Conditions: filed as activator, dose microM 1.56-50, time min 15-30. Type of test: cell-based. The method in brief: (§1)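 Cells plated 50,000/well, assayed next day; F508del FRT cells first held 24 h at 32 °C to rescue trafficking. Washed in PBS, incubated 25 min with forskolin (20 μM) plus compound, then I⁻ solution injected (final 100 mM). YFP fluorescence (ex 500, em 535 nm) read for 14 s; initial slope from linear fit of final 10 s; dose–response, n = 9.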

Test [2] has as its system Cystic fibrosis transmembrane conductance regulator (Homo sapiens), P13569 [F508del]. As to the kind of experiment: Potentiation of human CFTR F508 deletion mutant expressed in CFBE41o cells coexpressing HS-YFP assessed as increase in CFTR-dependent iodide influx at 0.256 to 10 uM pre-incubated for 15 to 30 mins in presence of forskolin by fluorescent method relative to forskolin alone. The settings on record: filed as activator, dose microM 0.256-10, time min 15-30.

Test [3] has the same test system. As to the kind of experiment: Potentiation of human CFTR F508 deletion mutant expressed in rat FRT cells coexpressing HS-YFP assessed as increase in iodide influx at 5 uM pre-incubated for 15 to 30 mins in presence of forskolin by fluorescent method relative to forskolin alone. The settings on record: filed as activator, time min 15-30. Type of test: cell-based. The gist of the method:
as §1

Test [4] shares this test system. As to the kind of experiment: Potentiation of human CFTR F508 deletion mutant expressed in rat FRT cells coexpressing HS-YFP assessed as increase in iodide influx at […] to 10 uM pre-incubated for 15 to 30 mins in presence of forskolin by fluorescent method relative to forskolin alone. Type of test: cell-based. Conditions: filed as activator, dose microM 0.256-10, time min 15-30. The method in brief: as §1

The test system is the same in test [5]. As to the kind of experiment: Potentiation of human CFTR F508 deletion mutant expressed in rat FRT cells coexpressing HS-YFP assessed as increase in iodide influx pre-incubated for 15 to 30 mins in presence of forskolin by fluorescent method relative to forskolin alone. Type of test: cell-based. Conditions: time min 15-30. The gist of the method: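 Primary HTS: F508del-CFTR/HS-YFP FRT cells, rescued 24 h at 32 °C, were treated acutely (15–30 min) with single compound at 5 μM plus forskolin 10 μM, screened in duplicate. The HS-YFP quenching rate from iodide influx was expressed relative to forskolin-alone wells. Forskolin plus VX-770 1 μM served as positive control. The average of two rounds was scored, with hit threshold >185%.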

The target in test [6] is T1, Cystic fibrosis transmembrane conductance regulator (Homo sapiens, UniProt P13569). Put plainly: Potentiation of human CFTR F508 deletion mutant expressed in rat FRT cells coexpressing HS-YFP assessed as increase in iodide influx pre-incubated for 15 to 30 mins in presence of forskolin by fluorescent method. Type of test: cell-based.
Target sequence in this assay (P13569 as listed by the source): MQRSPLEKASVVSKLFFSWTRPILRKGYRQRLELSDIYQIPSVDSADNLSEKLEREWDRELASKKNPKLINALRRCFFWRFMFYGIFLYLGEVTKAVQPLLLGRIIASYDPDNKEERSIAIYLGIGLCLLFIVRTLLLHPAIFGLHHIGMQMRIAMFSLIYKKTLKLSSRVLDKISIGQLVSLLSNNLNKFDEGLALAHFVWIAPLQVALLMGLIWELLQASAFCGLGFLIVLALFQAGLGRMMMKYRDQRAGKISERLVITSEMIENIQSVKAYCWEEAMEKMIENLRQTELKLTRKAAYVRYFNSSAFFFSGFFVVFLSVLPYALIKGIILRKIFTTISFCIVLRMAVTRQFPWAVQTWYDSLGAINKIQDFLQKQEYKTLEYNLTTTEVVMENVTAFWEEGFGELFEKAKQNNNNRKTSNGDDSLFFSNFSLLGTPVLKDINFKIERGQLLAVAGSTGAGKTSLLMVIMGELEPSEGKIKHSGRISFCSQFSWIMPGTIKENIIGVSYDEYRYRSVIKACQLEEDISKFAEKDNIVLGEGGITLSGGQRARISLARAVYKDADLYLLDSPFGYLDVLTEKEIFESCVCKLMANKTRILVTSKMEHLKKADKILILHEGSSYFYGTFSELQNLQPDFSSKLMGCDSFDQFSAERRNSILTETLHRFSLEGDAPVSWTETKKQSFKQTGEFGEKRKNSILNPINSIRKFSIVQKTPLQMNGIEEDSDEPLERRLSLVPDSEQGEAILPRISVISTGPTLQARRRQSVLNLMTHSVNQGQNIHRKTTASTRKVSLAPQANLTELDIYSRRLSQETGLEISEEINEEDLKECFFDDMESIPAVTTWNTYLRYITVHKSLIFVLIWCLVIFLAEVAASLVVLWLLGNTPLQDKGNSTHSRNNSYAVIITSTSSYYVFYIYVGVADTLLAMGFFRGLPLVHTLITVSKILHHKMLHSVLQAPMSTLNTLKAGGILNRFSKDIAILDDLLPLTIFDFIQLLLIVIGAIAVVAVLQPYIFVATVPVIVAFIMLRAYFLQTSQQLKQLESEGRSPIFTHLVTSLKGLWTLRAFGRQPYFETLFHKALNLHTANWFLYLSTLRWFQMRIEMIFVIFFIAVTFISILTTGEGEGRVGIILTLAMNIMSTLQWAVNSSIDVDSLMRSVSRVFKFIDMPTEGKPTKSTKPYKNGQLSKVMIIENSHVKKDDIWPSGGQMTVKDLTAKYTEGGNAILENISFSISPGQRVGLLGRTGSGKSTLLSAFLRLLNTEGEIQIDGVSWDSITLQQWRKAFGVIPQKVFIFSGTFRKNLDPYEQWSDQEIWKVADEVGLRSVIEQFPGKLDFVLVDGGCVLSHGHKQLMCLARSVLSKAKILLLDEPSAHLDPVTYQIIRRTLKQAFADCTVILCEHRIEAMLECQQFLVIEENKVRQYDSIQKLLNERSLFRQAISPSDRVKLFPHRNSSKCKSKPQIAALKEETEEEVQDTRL
Test [7] concerns Cystic fibrosis transmembrane conductance regulator (Homo sapiens), P13569 [G551D]. As to the kind of experiment: Potentiation of human CFTR G551D mutant expressed in rat FRT cells coexpressing HS-YFP assessed as increase in iodide influx at 20 uM pre-incubated for 15 to 30 mins in presence of forskolin by fluorescent method relative to forskolin alone. Type of test: cell-based. The settings on record: time min 15-30. The gist of the method: (§2)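 HS-YFP iodide influx assay in FRT cells (F508del cells rescued 24 h at 32 °C; G551D cells not); 25 min with forskolin plus compound at fixed concentrations, then I⁻ injection (final 100 mM); quenching rate from linear fit of final 10 s of a 14 s reading; three concentrations tested on G551D cells; n = 9.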

Test [8] addresses T1, Cystic fibrosis transmembrane conductance regulator. As to the kind of experiment: Potentiation of CFTR in primary human bronchial epithelial cells assessed as stimulation of CFTR-mediated chloride current at 100 uM in presence of CPT-cAMP by short-circuit current method. The settings on record: dose 1.0 µM, in the assay text read “at 1 uM” for “at 100 uM”. The method in brief:
(§3)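 Non-CF primary HBE cells on porous inserts, differentiated at air–liquid interface 2–3 weeks; Ussing chamber short-circuit current. Amiloride added to block ENaC; cells stimulated with submaximal CPT-cAMP, then increasing potentiator concentrations or potentiator then CPT-cAMP 5 μM and 100 μM; total CFTR current defined by CFTR inhibitor-172; n = 9 (three experiments × three replicates).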
Target sequence in this assay (P13569 whole entry, looked up): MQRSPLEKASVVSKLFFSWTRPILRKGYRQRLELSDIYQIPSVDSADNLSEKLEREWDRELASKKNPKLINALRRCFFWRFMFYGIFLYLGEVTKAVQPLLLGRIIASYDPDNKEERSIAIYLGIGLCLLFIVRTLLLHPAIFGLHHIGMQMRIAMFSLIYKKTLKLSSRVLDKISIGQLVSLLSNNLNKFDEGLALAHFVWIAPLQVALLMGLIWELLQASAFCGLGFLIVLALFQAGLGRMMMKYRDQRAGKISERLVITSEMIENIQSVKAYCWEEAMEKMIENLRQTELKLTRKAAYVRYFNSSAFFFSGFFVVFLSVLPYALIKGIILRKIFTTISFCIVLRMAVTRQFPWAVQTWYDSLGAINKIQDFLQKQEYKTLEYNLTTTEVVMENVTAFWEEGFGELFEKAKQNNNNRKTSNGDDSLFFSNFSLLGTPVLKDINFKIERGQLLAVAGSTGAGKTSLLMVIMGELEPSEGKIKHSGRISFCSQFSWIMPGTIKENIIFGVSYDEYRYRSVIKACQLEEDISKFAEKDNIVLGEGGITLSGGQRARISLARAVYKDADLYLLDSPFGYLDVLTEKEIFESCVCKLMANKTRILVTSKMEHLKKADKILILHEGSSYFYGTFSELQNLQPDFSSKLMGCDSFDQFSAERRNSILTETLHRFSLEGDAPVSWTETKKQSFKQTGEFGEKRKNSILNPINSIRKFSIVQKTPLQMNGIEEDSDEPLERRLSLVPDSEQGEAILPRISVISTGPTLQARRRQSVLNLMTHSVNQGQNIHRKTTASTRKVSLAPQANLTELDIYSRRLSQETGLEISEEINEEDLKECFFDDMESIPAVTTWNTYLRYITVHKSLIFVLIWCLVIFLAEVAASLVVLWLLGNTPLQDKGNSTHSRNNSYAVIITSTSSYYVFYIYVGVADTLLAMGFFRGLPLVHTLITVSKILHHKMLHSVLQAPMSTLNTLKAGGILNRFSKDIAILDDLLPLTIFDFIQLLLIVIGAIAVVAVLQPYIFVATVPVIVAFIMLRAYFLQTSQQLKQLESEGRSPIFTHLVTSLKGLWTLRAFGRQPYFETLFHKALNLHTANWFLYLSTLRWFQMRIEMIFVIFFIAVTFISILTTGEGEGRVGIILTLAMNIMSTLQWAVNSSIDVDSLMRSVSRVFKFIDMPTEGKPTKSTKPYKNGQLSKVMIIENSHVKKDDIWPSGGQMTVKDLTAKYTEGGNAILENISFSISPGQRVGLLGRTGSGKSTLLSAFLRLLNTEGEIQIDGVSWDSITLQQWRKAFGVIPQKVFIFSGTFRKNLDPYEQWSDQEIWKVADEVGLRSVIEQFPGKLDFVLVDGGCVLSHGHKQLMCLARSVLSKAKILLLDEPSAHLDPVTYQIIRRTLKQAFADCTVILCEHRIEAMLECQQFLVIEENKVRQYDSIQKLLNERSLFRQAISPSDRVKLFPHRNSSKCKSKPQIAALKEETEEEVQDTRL

Test [9] relates to Cystic fibrosis transmembrane conductance regulator (Homo sapiens), P13569 [F508del]. Put plainly: Effect on processing/trafficking of CFTR F508 deletion mutant in primary HBE cells from F508del/F508del CF patient at 0.5 uM incubated for 24 hrs in presence of CFTR corrector ARN23765 by TEER/PD assay. Type of test: cell-based. The method in brief:
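Differentiated F508del/F508del primary bronchial epithelia grown at air–liquid interface 2–3 weeks; treated 24 h at 37 °C, 5% CO2 in culture medium with vehicle, corrector ARN23765 (10 nM) alone, or ARN23765 plus test compound (0.5 μM); TEER and PD measured, equivalent short-circuit current calculated; n = 9 (three experiments × three biological replicates).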

Test [10] has the same test system. As to the kind of experiment: Potentiation of human CFTR F508 deletion mutant expressed in rat FRT cells coexpressing HS-YFP assessed as increase in iodide influx at 1 uM pre-incubated for 15 to 30 mins in presence of forskolin by fluorescent method relative to forskolin alone. Type of test: cell-based. Conditions: filed as activator, time min 15-30. The method in brief:
as §2

Test [11] has as its system Cystic fibrosis transmembrane conductance regulator (Homo sapiens), P13569 [G551D]. As to the kind of experiment: Potentiation of human CFTR G551D mutant expressed in rat FRT cells coexpressing HS-YFP assessed as increase in iodide influx at 5 uM pre-incubated for 15 to 30 mins in presence of forskolin by fluorescent method relative to forskolin alone. Type of test: cell-based. Conditions: filed as activator, time min 15-30. The gist of the method:
as §2

The target in test [12] is T1, Cystic fibrosis transmembrane conductance regulator. Put plainly: Potentiation of CFTR in primary human bronchial epithelial cells assessed as stimulation of CFTR-mediated chloride current at 0.5 to 5 uM in presence of CPT-cAMP and CFTR inhibitor-172 by short-circuit current method. The settings on record: dose microM 0.5-5. The gist of the method:
as §3
Target sequence in this assay (P13569 whole entry, looked up): as above

The target is the same in test [13]. As to the kind of experiment: Potentiation of CFTR in primary human bronchial epithelial cells assessed as stimulation of CFTR-mediated chloride current at 30 to […] uM in presence of CPT-cAMP by short-circuit current method. The settings on record: filed as activator, dose microM 30-50. The gist of the method:
as §3
Target sequence in this assay (P13569 whole entry, looked up): as above

Structures are written as SMILES. Calls of active or inactive are those of the source. A value given as a limit tells only on which side of the number the result lay.

Cystic fibrosis transmembrane conductance regulator (Homo sapiens), P13569 [G551D], sequence (P13569 whole entry G551D): as the sequence (P13569 whole entry, looked up) above, with G551D counted along it
Cystic fibrosis transmembrane conductance regulator (Homo sapiens), P13569 [F508del], sequence (P13569 as listed by the source): as the sequence (P13569 as listed by the source) above

As for `O=C(c1cnn(-c2ccccc2)c1)N1CCc2[nH]c3ccccc3c2C1`, the result in test [1], in test [3] and in test [4] was Active. Also, the Activity result in test [2] is “Dose-dependent effect”.
As to `Cc1ccc(F)c2[nH]c3c(c12)[C@H]1CC[C@@H](C3)N1C(=O)c1cc(C(F)(F)F)[nH]n1`, in test [5], the Emax result was “inactive”. Further, the EC50 entry in [6] is reported as “Not Active”.
For `Cc1ccc(F)c2[nH]c3c(c12)CN(C(=O)c1cc(C(F)(F)F)[nH]n1)CC3`, the outcome in [7] (filed as activator) was Active.
With `CN(C)c1ccc2cc(C(=O)N3CCc4[nH]c5ccccc5c4C3)[nH]c2c1`, the outcome in test [1], in test [3] and in [4] was Active. In test [2], the Activity result is “Dose-dependent effect”.
For the molecule `COc1cc(F)c2[nH]c3c(c2c1)CN(C(=O)c1cc(C(F)(F)F)[nH]n1)CC3`, the outcome in test [7] (filed as activator) was Active.
With `Cc1ccc(F)c2[nH]c3c(c12)CN(C(=O)c1cc(C(F)(F)F)[nH]n1)[C@H](C)C3`, the fold change (FC) in [8] was more than 2. Besides, in test [9], the result was inactive. The result in test [7] (filed as activator) was Active.
Turning to `O=C(c1cc(C(F)(F)F)[nH]n1)N1CCc2[nH]c3c(F)cccc3c2C1`, the outcome in test [7] (filed as activator) was Active.
Turning to `CC(C)(C)c1cc(C(C)(C)C)c(NC(=O)c2c[nH]c3ccccc3c2=O)cc1O`, the outcome in [10], in test [11] and in test [7] (filed as activator) was Active.
Regarding `COc1ccc2[nH]c3c(c2c1)CN(C(=O)c1cc(C(F)(F)F)[nH]n1)CC3`, the result in test [1], in [3], in [13] and in [4] was Active. The Activity entry in test [2] was “Dose-dependent effect”. In addition, the result in [7] and in test [12] was inactive.
